One experiment has as its system MDA-MB-468. Description: Antiproliferative activity against human MDA-MB-468 cells assessed as cell viability incubated for 96 hrs by MTT assay. To be noted: MDA-MB-468, 96 h. The experiment is classed as functional, cell-based. A digest of the protocol: (§1)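 Adherent cells (2000/well) attached overnight, then exposed to compounds at 0.14–100 µM for 96 h in DMEM with 10% FBS. MTT at 0.5 mg/mL for 4 h in the dark, formazan dissolved in DMSO, absorbance at 570 nm. Compounds were freshly prepared in DMSO, with DMSO below 1%.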
A general note: Tetrazolium assays rely on reduction of a dye to a coloured formazan, in cell work by metabolically active cells.

Experiment [1] is described as follows: Selectivity index, ratio of IC50 for antiproliferative activity against tetracycline-treated human P493-6 cells expressing MYC assessed as inhibition of cell proliferation to IC50 for antiproliferative activity against human P493-6 cells expressing MYC assessed as inhibition of cell proliferation. The format is functional. In outline:
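MYC-off P493-6 cells obtained by 72 h pretreatment with 0.1 µg/mL tetracycline and compared with untreated MYC-high cells. Cells seeded at 3000 per 100 uL, held overnight at 37 °C, then treated at 0.14–100 uM final for 96 h. Viability read by CellTiter-Glo luminescence. IC50 values determined in both states and compared as a selectivity index.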

The next experiment has as its system MCF7. The experiment can be described thus: Antiproliferative activity against human MCF7 cells assessed as cell viability incubated for 96 hrs by MTT assay. The experiment is classed as functional, cell-based. The settings on record: MCF7, 96 h. A digest of the protocol:
as §1

The test system of a further experiment is MDA-MB-231. The experiment can be described thus: Antiproliferative activity against human MDA-MB-231 cells assessed as cell viability incubated for 96 hrs by MTT assay. The format is functional, cell-based. The settings on record: MDA-MB-231, 96 h. In outline: as §1
Experiment [2] can be described thus: Antiproliferative activity against tetracycline-treated human P493-6 cells expressing MYC assessed as inhibition of cell proliferation incubated for 96 hrs by cell titer glo assay. To be noted: P493-6, 96 h. The format is functional, cell-based. In outline:
(§2)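 P493-6 cells (3000/well, RPMI) were seeded overnight at 37 °C, then given compounds at final 0.14–100 µM for 96 h. MYC-off cells were pretreated with 0.1 µg/mL tetracycline for 72 h. Read-out was CellTiter-Glo luminescence after equilibration to room temperature. IC50 was determined in high-MYC and MYC-off cells.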

Experiment [3] is described as follows: Antiproliferative activity against human P493-6 cells expressing MYC assessed as inhibition of cell proliferation incubated for 96 hrs by cell titer glo assay. The format is functional, cell-based. To be noted: P493-6, 96 h. A digest of the protocol: as §2
(In ATP-based viability assays light output follows the ATP content of the culture.)

Experiment [4] is described as follows: Induction of apoptosis in human P493-6 cells assessed as late apoptotic cells at 25 uM incubated for 24 hrs by Annexin V/PI staining based flow cytometry analysis (reference value: 6.52 %). The experiment is classed as functional. Background: In flow cytometry, cells or beads pass a laser one at a time.
A short description of experiment [5]: Induction of apoptosis in human P493-6 cells assessed as early apoptotic cells at 25 uM incubated for 24 hrs by Annexin V/PI staining based flow cytometry analysis (reference value: 2.52 %). The experiment is classed as functional.
A short description of experiment [6]: Induction of apoptosis in human P493-6 cells assessed as necrotic cells at 25 uM incubated for 24 hrs by Annexin V/PI staining based flow cytometry analysis (reference value: 0.11 %). The format is functional.
Experiment [7] is described as follows: Induction of apoptosis in human P493-6 cells assessed as viable cells at 25 uM incubated for 24 hrs by Annexin V/PI staining based flow cytometry analysis (reference value: 90.8%). To be noted: read-out: Activity. The format is functional.
Experiment [8] has as its system P493-6. The experiment can be described thus: Antiproliferative activity against human P493-6 cells expressing MYC assessed as inhibition of cell proliferation at 25 uM incubated for 96 hrs by cell titer glo assay. The experiment is classed as functional, cell-based. A digest of the protocol:
(§3)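 P493-6 cells, either untreated (high MYC) or MYC-off after 0.1 µg/mL tetracycline for 72 h, were exposed to 25 µM for 96 h. Read-out was % survival by CellTiter-Glo luminescence. Mean ± SD, n = 6, unpaired t-test.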

Experiment [9] addresses T1, c-Myc/c-Max (Homo sapiens) (UniProt P01106+P61244). Description: Disruption of MYC-MAX interaction in human P493-6 cells assessed as reduction in myc level at 25 uM. The experiment is classed as cell-based.
Experiment [10] relates to P493-6. The experiment can be described thus: Antiproliferative activity against tetracycline-treated human P493-6 cells expressing MYC assessed as inhibition of cell proliferation at 25 uM incubated for 96 hrs by cell titer glo assay. The experiment is classed as functional, cell-based. A digest of the protocol: as §3
Experiment [11] deals with T1, c-Myc/c-Max (Homo sapiens). Description: Disruption of MYC-MAX interaction in human MDA-MB-468 cells assessed as reduction in myc level at 25 uM. The format is cell-based.

The record followed here is ChEMBL document CHEMBL6115033, “Discovery of a Pyrazolopyridinone-Based MYC Inhibitor That Selectively Engages Intracellular c-MYC and Disrupts MYC-MAX Heterodimerization” (J Med Chem, 2025).

SMILES strings stand for the structures. Activity calls are given as the source filed them. The calls are words filed in the database; no cut-off is given here.

T1 sequence (P01106 whole entry): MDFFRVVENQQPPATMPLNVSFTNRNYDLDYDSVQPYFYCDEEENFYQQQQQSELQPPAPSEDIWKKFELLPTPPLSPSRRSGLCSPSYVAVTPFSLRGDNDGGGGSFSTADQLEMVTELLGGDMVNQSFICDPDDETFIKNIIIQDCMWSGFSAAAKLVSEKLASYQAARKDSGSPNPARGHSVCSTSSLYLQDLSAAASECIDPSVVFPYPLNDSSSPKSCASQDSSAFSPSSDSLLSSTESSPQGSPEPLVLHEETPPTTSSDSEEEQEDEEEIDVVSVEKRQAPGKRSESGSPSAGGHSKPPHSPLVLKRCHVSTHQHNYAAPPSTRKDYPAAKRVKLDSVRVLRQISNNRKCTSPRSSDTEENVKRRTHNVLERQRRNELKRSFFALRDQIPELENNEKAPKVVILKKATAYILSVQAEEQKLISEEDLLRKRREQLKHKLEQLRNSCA
T1 sequence (P61244 2-160 partner limits assumed): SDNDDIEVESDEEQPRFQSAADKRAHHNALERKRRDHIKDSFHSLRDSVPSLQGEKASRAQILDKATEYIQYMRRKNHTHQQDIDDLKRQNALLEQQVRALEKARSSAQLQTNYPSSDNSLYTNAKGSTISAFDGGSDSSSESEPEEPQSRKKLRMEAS

A word on the IC50: it is the point on the concentration scale where inhibition reaches its midpoint. For `COc1ccc(-c2nn(-c3ccccc3)c3[nH]c(=O)c(C#N)cc23)cc1`, the IC50 in the experiment on MDA-MB-468 was 33.1 µM; with MCF7, 16.6 µM; in the experiment with MDA-MB-231, 38 µM; in experiment [2], more than 100 µM; in experiment [3], 20.9 µM. In addition, the “Ratio IC50” value in [1] is recorded as more than 4.
As to `N#Cc1cc2c(-c3ccc(F)cc3)nn(-c3ccc(F)cc3)c2[nH]c1=O`, the 50% inhibitory concentration (IC50) with MDA-MB-468 is 79.4 µM; in the experiment with MCF7, 9.3 µM; in the experiment on MDA-MB-231 it was more than 100 µM; in [2] it was more than 100 µM; in experiment [3] it was more than 100 µM.
As for `CCc1ccc(/C=C2/SC(=S)NC2=O)cc1`, the IC50 in the experiment on MDA-MB-468 came to 39.8 µM; in the experiment with MDA-MB-231 it was 44.7 µM; in [2] it was 59.5 µM; in experiment [3], 35.1 µM. The Activity in experiment [4] is 8.06%; in [5], 2.54%; in experiment [6], 0.062%. In addition, the “Ratio IC50” value in [1] is 1.7. The viability at 25 µM in experiment [7] amounted to 89.3%.
As to `COc1ccc(-n2nc(-c3ccc(C)cc3)c3cc(C#N)c(=O)[nH]c32)cc1`, the IC50 amounted to 7.9 µM with MDA-MB-468; 9.3 µM in the experiment on MCF7; 9.8 µM in the experiment with MDA-MB-231; 75.9 µM in experiment [2]; 51.2 µM in [3]. The “Ratio IC50” value in experiment [1] is 1.5.
As for `Cc1ccc(-c2nn(-c3ccccc3)c3[nH]c(=O)c(C#N)cc23)cc1`, the IC50 with MDA-MB-468 stood at 32.4 µM; with MCF7, 20.4 µM; with MDA-MB-231, 34.7 µM; in [2] it was 51.3 µM; in experiment [3], 21.1 µM. Besides, the “Ratio IC50” value in experiment [1] was 2.4.
On to `N#Cc1cc2c(-c3ccc(Br)cc3)nn(-c3ccccc3)c2[nH]c1=O`, for which the IC50 in the experiment on MDA-MB-468 was 13.2 µM; in the experiment on MCF7, 12.2 µM; in the experiment on MDA-MB-231, 5.5 µM; in experiment [2], 35.9 µM; in experiment [3], 15.6 µM. In [1], the “Ratio IC50” value amounted to 2.3. The outcome (in the experiment with P493-6 [8]; in [9]; in the experiment with P493-6 [10]; in [11]) was Active.
As for `Cc1ccc(-c2nn(-c3ccc(Cl)cc3)c3[nH]c(=O)c(C#N)cc23)cc1`, the IC50 in the experiment with MDA-MB-468 was 71.6 µM; in the experiment on MCF7, more than 100 µM; in the experiment on MDA-MB-231, 58.9 µM.
